Screening results (PubChem)
ERp5 block – inhibitors of ERp5-driven insulin aggregation, primary screen, biochemical, turbidity, absorbance 650 nm, single point; 90 min; inhibition, % at 9.99 µM; 350,000 tested, 0.05% active;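 active means mean replicate inhibition above about 25%, with every replicate also reaching it, limit read from the data, passing the limit was not always enough; inconclusive means only one of those two criteria met; inactive means neither criterion met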
GSIS activator – GLuc luminescence reporter in INS-1E cells, primary screen for activators of glucose-dependent secretion of insulin. AID 743287, 2014. INS-1E GLuc reporter insulin secretion, 2-3 h. activation, % at 16.6 µM. 370,000 tested, 0.61% active;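 active means lowest replicate activation of at least 40%, so every replicate reaches that level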;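 further: 0% = median of neutral control wells and 100% = median of IBMX positive control wells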
FN deposition inh – inhibitors of fibronectin matrix deposition, primary screen, AH1F cells, Alexa488-fibronectin fluorescence, plate reader; AID 743247, 2014; 350,000 tested, 0.086% active; inhibition, % at 12.6 µM; AH1F fibroblasts, overnight;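 active means mean inhibition across replicates of 30% or more, regardless of how many single replicates reach that level; inconclusive means mean under 30% yet at least half of replicates reach 30%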;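 further: positive control wells lacked labelled fibronectin entirely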
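Test system: AH1F fibroblast monolayer depositing Alexa488-labelled fibronectin into matrix. Input: 10000 cells per well. Technique: fluorescence, ex 485 nm, em 525 nm. Buffer or medium: DMEM plus 2% serum, read in PBS. Timing: 1 h cell adhesion before compound, then overnight fibronectin incubation. Compound: single dose, pinned. Read-out basis: inhibition from reduced deposited-fibronectin fluorescence.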
HIV Env fusion – inhibitors of HIV-1 Env-driven cell-cell fusion, primary screen, HeLa-JRFL effector, CEM21 target cells, luciferase. AID 651610, 2012. inhibition, % at 12.3 µM. 360,000 tested, 1.1% active;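 active means mean replicate inhibition score of at least 50 and every replicate individually at or above 50; inconclusive means only one of the two criteria met; inactive means mean below 50 and not all replicates reaching 50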;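 further: 0% = plate neutral controls and 100% = maraviroc near 300 nM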
PDI turbidity – inhibitors of human PDI, primary screen, biochemical, turbidity, single point, plate reader; Protein disulfide-isomerase (Homo sapiens), P07237; PDI insulin aggregation turbidity, A650, 90 min; inhibition, % at 10 µM; 350,000 tested, 0.052% active; AID 588391, 2011;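 active means mean inhibition across replicates of 30% or more, whatever share of single replicates reach that level; inconclusive means mean inhibition below 30% while every single replicate reaches 30%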
Target sequence (P07237 whole entry, looked up): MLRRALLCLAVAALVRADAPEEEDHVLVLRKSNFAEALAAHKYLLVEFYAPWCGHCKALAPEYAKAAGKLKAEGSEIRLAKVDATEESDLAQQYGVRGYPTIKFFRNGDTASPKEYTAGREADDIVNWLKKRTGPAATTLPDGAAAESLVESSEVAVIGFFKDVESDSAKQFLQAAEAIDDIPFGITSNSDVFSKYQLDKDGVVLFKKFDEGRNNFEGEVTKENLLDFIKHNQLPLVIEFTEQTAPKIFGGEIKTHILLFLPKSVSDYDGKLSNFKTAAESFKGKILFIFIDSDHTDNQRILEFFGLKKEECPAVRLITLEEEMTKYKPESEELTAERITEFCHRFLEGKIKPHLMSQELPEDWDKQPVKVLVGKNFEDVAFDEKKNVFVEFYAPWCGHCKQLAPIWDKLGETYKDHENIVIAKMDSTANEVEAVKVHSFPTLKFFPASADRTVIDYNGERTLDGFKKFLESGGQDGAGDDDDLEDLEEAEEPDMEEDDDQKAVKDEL
Active calls of the source: *; [ ] = remark or other dose. Hits are enriched below; roughly 1.4% of the tested compounds scored in any of these assays.

How did CCCn1nc(C(=O)NC2CC2)c2ccccc2c1=O do in these assays?
ERp5 block: 1; GSIS activator: 52*; FN deposition inh: 4; HIV Env fusion: 4; PDI turbidity: 7

How did CC(C)(C#N)Cc1cc(CC(C)(C)C#N)cc(C(C)(C)C)c1 do in these assays?
ERp5 block: 11; GSIS activator: 1; FN deposition inh: 0; HIV Env fusion: 33; PDI turbidity: -1

Results for CSc1nc(N(C)CCO)c2sc3nc(-c4ccco4)c4c(c3c2n1)CCC4 ?
PDI turbidity: -1

How did O=C(NC[C@@H]1N[C@@H](CO)[C@H]1c1ccc(C2=CCCCC2)cc1)c1ccc(F)cc1 do in these assays?
ERp5 block: 0; GSIS activator: -8; FN deposition inh: -17

How did COc1ccc(N/C=C\C(=O)c2ccc(Br)cc2)cc1OC do in these assays?
GSIS activator: 131*; FN deposition inh: 3; PDI turbidity: -6

Results for CC(C)(C)c1ccc(C(=O)Nc2ccc(CC(=O)O)cc2)o1 ?
GSIS activator: 19; FN deposition inh: -2; HIV Env fusion: 85*; PDI turbidity: 1

Results for CN(C)C(=O)[C@@H]1[C@@H](CO)[C@@H]2Cn3c(ccc(-c4ccccc4F)c3=O)[C@H]1N2C(=O)c1cccnc1 ?
ERp5 block: 1; GSIS activator: 3

What do the screens show for `COc1ccccc1/C=C/C1(C(=O)NC2CCCC2)CC(=O)N1c1ccc(C)cc1` (stereo not given)?
FN deposition inh: -7; HIV Env fusion: -40; PDI turbidity: -3

What do the screens show for `Cc1ccccc1-c1nc(NCC2CC2)nc2ccsc12`?
ERp5 block: 4; GSIS activator: -2; FN deposition inh: 2; HIV Env fusion: 5; PDI turbidity: -3

What do the screens show for `O=C(O)c1ccc(N/N=C/c2c[nH]c3ccccc23)cc1`?
ERp5 block: 0; GSIS activator: 2; FN deposition inh: 0; HIV Env fusion: 59*; PDI turbidity: 3

Results for O=C(c1ccccc1)N1CCCC(c2nc3c(nnn3Cc3ccccc3)c(=O)[nH]2)C1 (stereo not given) ?
FN deposition inh: 8; HIV Env fusion: 24; PDI turbidity: 11

Results for CN(C)CCCn1c2c3ccccc3ccc2c2oc(=O)c3ccccc3c21 ?
ERp5 block: -11; GSIS activator: 80*; FN deposition inh: 2; PDI turbidity: -1

Results for CCOc1ccc(C2CC(c3ccccc3C)n3nc(N)nc3N2)cc1 (stereo not given) ?
ERp5 block: 6; GSIS activator: 9; FN deposition inh: -10; HIV Env fusion: 65*

Results for CCOC(=O)c1c(CN2CCOCC2)n(-c2ccccc2)c2cc(Br)c(O)c(CN(C)C)c12 ?
PDI turbidity: 24

How did COc1ccc(S(=O)(=O)Nc2ccc3c(c2)C(=O)N([C@H](C)CO)C[C@@H](C)[C@H](CN(C)Cc2ccc(C(=O)O)cc2)OCCCC[C@@H](C)O3)cc1 do in these assays?
ERp5 block: 2; GSIS activator: 28; HIV Env fusion: -28[16.7 µM]

What do the screens show for `CCCNC(=O)C[C@H]1C[C@H]2c3cc(NC(=O)CN(C)C)ccc3O[C@H]2[C@H](CO)O1`?
GSIS activator: 2; FN deposition inh: -20; HIV Env fusion: 89*[16.7 µM]

What do the screens show for `C[C@H]1CCCCO[C@H](CN(C)C(=O)NC2CCCCC2)[C@@H](C)CN([C@@H](C)CO)C(=O)c2cc(NC(=O)C3CCCCC3)ccc2O1`?
ERp5 block: 1; GSIS activator: -15; HIV Env fusion: 0[16.7 µM]

How did COCC(=O)N1C[C@@H]2[C@H](c3ccccc31)[C@H](CO)N2Cc1ccccc1Cl do in these assays?
ERp5 block: 3; GSIS activator: 2

What do the screens show for `CC(C)CC(NC(=O)OC(C)(C)C)c1cn([C@@H](CCCCNC(=O)OC(C)(C)C)C(=O)N2CCN(C(=O)OC(C)(C)C)CC2)nn1` (stereo not given in full)?
GSIS activator: -10; FN deposition inh: 3; HIV Env fusion: 32; PDI turbidity: 0

How did CCCNC(=O)C[C@@H]1C[C@@H]2c3cc(NC(=O)CC4CC4)ccc3O[C@@H]2[C@H](CO)O1 do in these assays?
ERp5 block: -5; GSIS activator: 5; FN deposition inh: 2

Results for COc1cc(NC(=O)CN2CCC(Cc3ccccc3)CC2)c(C)cc1[N+](=O)[O-] ?
GSIS activator: 58*; FN deposition inh: 6; HIV Env fusion: 10; PDI turbidity: -6

Results for COC(=O)[C@@]1(Cc2ccccc2)[C@H]2C(=O)N(Cc3ccccc3)C(=O)[C@H]2[C@H]2CN=C(SCc3ccc(C)cc3)N21 ?
PDI turbidity: 6

What do the screens show for `N#CC1=C(N)Oc2n[nH]c(-c3ccccc3)c2C1c1ccncc1` (stereo not given)?
FN deposition inh: 6; HIV Env fusion: -5; PDI turbidity: -4

How did N#C/C(=N\Nc1ccc(Cl)cc1)C(=O)c1ccccc1 do in these assays?
FN deposition inh: 8; HIV Env fusion: 78*; PDI turbidity: 4
